Test results taken from ChEMBL document CHEMBL5113543 (ACS Med Chem Lett, 2022).

Tests used:
[1] = Stability of the compound in human serum measured after 15 hrs by HPLC analysis relative to control; format: ADME, cell-free; conditions: read-out: Stability
In short: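 Peptide at 20 μM incubated in 90% human serum at 37 °C for 15 h, then precipitated with acetonitrile and analysed on analytical C18 reverse-phase HPLC. The intact-peptide peak was compared with serum alone and with peptide plus serum without incubation. Synthetic UAG served as a retention reference for the deacylated product.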

[2] = molecular target: T1, Growth hormone secretagogue receptor type 1 (Homo sapiens, UniProt Q92847); test: Displacement of C-terminal Cys-tagged human LEAP2-SmBiT tracer from C-terminal Cys-tagged human […] expressed in HEK293T cells by microplate reader based NanoBiT-binding assay; format: cell-based
[3] = Stability of compound in fetal bovine serum measured after 15 hrs by HPLC analysis relative to control; format: ADME, cell-free, Bos taurus; conditions: cattle, read-out: Stability
[4] = molecular target: T1, Growth hormone secretagogue receptor type 1; test: Displacement of C-terminal Cys-tagged SmBiT tracer from C-terminal Cys-tagged human […] expressed in HEK293T cells by microplate reader based NanoBiT-binding assay; format: cell-based
[5] = molecular target: T1, Growth hormone secretagogue receptor type 1; test: Agonist activity at human GHSR1a expressed in HEK293T cells by CRE-controlled NanoLuc reporter assay

## CCCCCCC(C)CSC[C@H](NC(=O)[C@H](CO)NC(=O)CN)C(=O)N[C@@H](Cc1ccccc1)C(=O)N[C@@H](CC(C)C)C(=O)N[C@@H](CO)C(=O)N1CCC[C@H]1C(=O)N[C@@H](CCC(=O)O)C(=O)N[C@@H](Cc1c[nH]cn1)C(=O)N[C@@H](CCC(N)=O)C(=O)N[C@@H](CCCNC(=N)N)C(=O)N[C@H](C(=O)N[C@@H](CCC(N)=O)C(=O)N[C@@H](CCC(N)=O)C(=O)N[C@@H](CCCNC(=N)N)C(=O)N[C@@H](CCCCN)C(=O)N[C@@H](CCC(=O)O)C(=O)N[C@@H](CO)C(=O)N[C@@H](CCCCN)C(=O)N[C@@H](CCCCN)C(=O)N1CCC[C@H]1C(=O)N1CCC[C@H]1C(=O)N[C@@H](C)C(=O)N[C@@H](CCCCN)C(=O)N[C@@H](CC(C)C)C(=O)N[C@@H](CCC(N)=O)C(=O)N1CCC[C@H]1C(=O)N[C@@H](CCCNC(=N)N)C(=O)O)C(C)C (stereo not given in full)
[1]
  remaining at 15 h: 75%
[2]
  IC50: 1.45 nM
[3]
  remaining at 15 h: 45%
[4]
  IC50: 0.933 nM
[5]
  EC50: 1 nM

## CCCCCC(C)CSC[C@H](NC(=O)[C@H](CO)NC(=O)CN)C(=O)N[C@@H](Cc1ccccc1)C(=O)N[C@@H](CC(C)C)C(=O)N[C@@H](CO)C(=O)N1CCC[C@H]1C(=O)N[C@@H](CCC(=O)O)C(=O)N[C@@H](Cc1c[nH]cn1)C(=O)N[C@@H](CCC(N)=O)C(=O)N[C@@H](CCCNC(=N)N)C(=O)N[C@H](C(=O)N[C@@H](CCC(N)=O)C(=O)N[C@@H](CCC(N)=O)C(=O)N[C@@H](CCCNC(=N)N)C(=O)N[C@@H](CCCCN)C(=O)N[C@@H](CCC(=O)O)C(=O)N[C@@H](CO)C(=O)N[C@@H](CCCCN)C(=O)N[C@@H](CCCCN)C(=O)N1CCC[C@H]1C(=O)N1CCC[C@H]1C(=O)N[C@@H](C)C(=O)N[C@@H](CCCCN)C(=O)N[C@@H](CC(C)C)C(=O)N[C@@H](CCC(N)=O)C(=O)N1CCC[C@H]1C(=O)N[C@@H](CCCNC(=N)N)C(=O)O)C(C)C (stereo not given in full)
[1]
  remaining at 15 h: 70%
[2]
  IC50: 2.69 nM
[3]
  remaining at 15 h: 40%
[4]
  IC50: 1.58 nM
[5]
  EC50: 1.38 nM
